In one experiment the test system is HL-60. Kind of experiment: Cytotoxicity against human HL60 cells by MTT assay. The class given is functional, cell-based. In a few lines:
(§1)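 After compound treatment, cells washed once with PBS and incubated 2 h with MTT. Formazan dissolved in DMSO, absorbance read at 570 nm.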

The test system of another experiment is HCT-116. Kind of experiment: Cytotoxicity against human HCT116 cells by MTT assay. In kind it is functional, cell-based. In a few lines: as §1
A general note: Tetrazolium assays rely on reduction of a dye to a coloured formazan, in cell work by metabolically active cells.

Experiment [1] can be described thus: Cytotoxicity against human Hep3B cells by MTT assay. In kind it is functional, cell-based, Hep 3B2. In a few lines: as §1
A short description of experiment [2]: Inhibition of tubulin polymerization. In a few lines:
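Turbidimetric assembly assay. Tubulin 1.0 mg/mL (10 μM) preincubated 15 min at 30 °C with varying drug concentrations, without GTP. Samples then chilled, 0.4 mM GTP added, and turbidity followed for 20 min at 30 °C after a temperature jump from 0 °C.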

The next experiment relates to A549. Kind of experiment: Cytotoxicity against human A549 cells by SRB assay. The class given is functional, cell-based. The method in brief: (§2)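 Cells exposed to compound or DMSO for the stated periods, fixed with 10% TCA, then stained with 0.4% (w/v) SRB in 1% acetic acid. Unbound dye removed with 1% acetic acid, bound dye dissolved in 10 mM Trizma base, absorbance read at 515 nm.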

For a further experiment, the system named is KB. Kind of experiment: Cytotoxicity against human KB cells by SRB assay. The class given is functional, cell-based. The method in brief: as §2
On the technique in general: The SRB assay estimates cell density from bound dye.

A short description of experiment [3]: Cytotoxicity against human KBVIN cells by SRB assay. In kind it is functional, cell-based. The method in brief:
as §2

For a further experiment, the system named is DU-145. Kind of experiment: Cytotoxicity against human DU145 cells by SRB assay. In kind it is functional, cell-based. In a few lines:
as §2

Experiment [4] in a line: Displacement of [3H]colchicine from tubulin at 1 uM […]. The method in brief: (§3)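 Tubulin (1.0 μM) incubated 10 min at 37 °C with 5.0 μM [3H]colchicine and inhibitor at 1.0 or 5.0 μM. At this time roughly 40–60% of maximal colchicine binding has occurred. Inhibition of radiolabel binding measured.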
(In general: Displacement assays read how much labelled ligand stays bound in the presence of the test substance.)

Experiment [5] can be described thus: Displacement of [3H]colchicine from tubulin at 5 uM by turbidimetry. The method in brief:
as §3

The test system of another experiment is HCC 2998. Kind of experiment: Cytotoxicity against human HCC2998 cells. In kind it is functional, cell-based.
In another experiment the test system is KM12. Kind of experiment: Cytotoxicity against human KM12 cells. In kind it is functional, cell-based.
The test system of the next experiment is SF-539. Kind of experiment: Cytotoxicity against human SF539 cells. The class given is functional, cell-based.
In a further experiment the test system is SNB-75. Kind of experiment: Cytotoxicity against human SNB75 cells. The class given is functional, cell-based.
The next experiment relates to SK-MEL-5. Kind of experiment: Cytotoxicity against human SK-MEL-5 cells. The class given is functional, cell-based.
Another experiment concerns IGROV-1. Kind of experiment: Cytotoxicity against human IGROV1 cells. In kind it is functional, cell-based.
The test system of experiment [6] is OVCAR-3. Kind of experiment: Cytotoxicity against human OVCAR-3 cells. In kind it is functional, cell-based.
Experiment [7] concerns OVCAR-3. Kind of experiment: Antitumor activity against human OVCAR-3 cells xenografted in nude mouse dosed as ip once weekly for three courses. The class given is functional.
Experiment [8] concerns OVCAR-3. Kind of experiment: Antitumor activity against human OVCAR-3 cells xenografted in nude mouse assessed as life span extension at 200 mg/kg, ip once weekly for three courses. The class given is functional. The conditions noted are these: route intraperitoneal.
Experiment [9] concerns OVCAR-3. Kind of experiment: Antitumor activity against human OVCAR-3 cells xenografted in nude mouse assessed as life span extension at 134 mg/kg, ip once weekly for three courses. The following applies: route intraperitoneal. The class given is functional.
The subject of experiment [10] is OVCAR-3. Kind of experiment: Antitumor activity against human OVCAR-3 cells xenografted in nude mouse assessed as life span extension at 79 mg/kg, ip once weekly for three courses. The class given is functional. The following applies: route intraperitoneal.

IC50, Activity and MTD data for 16 compounds are collected here from ChEMBL document CHEMBL1158496, “Design and synthesis of 2-(3-benzo[b]thienyl)-6,7-methylenedioxyquinolin-4-one analogues as potent antitumor agents that inhibit tubulin assembly” (J Med Chem, 2009).

For orientation: IC50 means the concentration that gives 50% inhibition.

Activity calls are given as the source filed them. No cut-off for these calls is given here.

Consider `Cc1c(-c2cccc3ccccc23)c(=O)[nH]c2cc3c(cc12)OCO3`, for which the IC50 was greater than 10000 nM in the experiment with HL-60, greater than 10000 nM with HCT-116 and 4300 nM in [1].
For `O=c1cc(-c2cccc3ncccc23)[nH]c2cc3c(cc12)OCO3`, the concentration for half-maximal inhibition (IC50) in experiment [2] was 27000 nM; in the experiment with HL-60, greater than 10000 nM; with HCT-116 it was greater than 10000 nM; in the experiment on A549 it was greater than 10000 nM; in [1] it was greater than 10000 nM; with KB it was greater than 10000 nM. For the same compound, the IC50 (in experiment [3]; with DU-145) was greater than 10000 nM in each case.
For `O=c1cc(-c2ccc3ccccc3c2)[nH]c2cc3c(cc12)OCO3`, the IC50 was greater than 40000 nM in experiment [2]; 500 nM in the experiment with HL-60; greater than 1000 nM with HCT-116; greater than 1000 nM with A549; greater than 1000 nM in [1]; greater than 1000 nM in the experiment on KB. Also, the IC50 (in [3]; in the experiment on DU-145) was greater than 1000 nM each time.
With `O=c1cc(-c2cccc3cc4ccccc4cc23)[nH]c2cc3c(cc12)OCO3`, the half-inhibitory concentration (IC50) in experiment [2] is greater than 40000 nM; in the experiment with HL-60 it was 530 nM; with HCT-116 it was 1600 nM; in experiment [1], 2200 nM.
As for `O=c1cc(-c2cccc3ccccc23)[nH]c2cc3c(cc12)OCO3`, the 50% inhibitory concentration (IC50) in experiment [2] came out at 640 nM; in the experiment with HL-60, 70 nM; in the experiment with HCT-116, 70 nM; in the experiment on A549 it was 130 nM; in experiment [1], 70 nM; in the experiment on KB, 130 nM. Moreover, the IC50 in [3] was determined as 190 nM; in the experiment with DU-145 it was 130 nM. Moreover, the Activity in experiment [4] worked out at 33%; in [5] it was 67%.
In the case of `O=c1cc(-c2cc3ccccc3s2)[nH]c2cc3c(cc12)OCO3`, the IC50 (with HL-60; with HCT-116; with A549; in experiment [1]; in the experiment on KB; in experiment [3]) was greater than 1000 nM throughout. The compound further gave an IC50 with DU-145 greater than 1000 nM.
In the case of `O=c1cc(-c2ccc3ccccc3n2)[nH]c2cc3c(cc12)OCO3`, the half-maximal inhibitory concentration (IC50) in experiment [2] is greater than 40000 nM; in the experiment with HL-60, greater than 5000 nM; in the experiment on HCT-116, greater than 5000 nM; in the experiment with A549, greater than 5000 nM; in experiment [1] it was greater than 5000 nM; in the experiment with KB it was greater than 5000 nM. Further, the IC50 (in experiment [3]; in the experiment with DU-145) was greater than 5000 nM each time.
Take `O=c1cc(-c2csc3ccccc23)[nH]c2cc3c(cc12)OCO3`: the 50% inhibitory concentration (IC50) in [2] was 760 nM; with HL-60, 170 nM; with HCT-116, 140 nM; with A549, greater than 250 nM; in experiment [1] it was 60 nM; in the experiment on KB it was greater than 250 nM. Further, the 50% inhibitory concentration (IC50) (in experiment [3]; in the experiment on DU-145) was greater than 250 nM throughout. For the same compound, the figures for the Activity in experiment [4] and in [5] were 25% and 61%, respectively.
For the compound `Cc1cnc2nc(-c3csc4ccccc34)cc(O)c2c1`, the IC50 in experiment [2] was found to be 370 nM.
For `O=c1cc(-c2ccnc3ccccc23)[nH]c2cc3c(cc12)OCO3`, the 50% inhibitory concentration (IC50) was greater than 40000 nM in [2]; greater than 5000 nM in the experiment with HL-60; greater than 5000 nM in the experiment with HCT-116; greater than 5000 nM in the experiment on A549; greater than 5000 nM in experiment [1]; greater than 5000 nM in the experiment with KB. Further, the IC50 (in [3]; with DU-145) was greater than 5000 nM in each case.
In experiment [4], `COc1ccc(/C=C\c2cc(OC)c(OC)c(OC)c2)cc1O` yielded an Activity of 91%.
`O=c1cc(-c2coc3ccccc23)[nH]c2cc3c(cc12)OCO3`: the IC50 in experiment [2] stood at 580 nM; in the experiment on HL-60, 30 nM; with HCT-116, 50 nM; with A549 it was 2980 nM; in experiment [1], 90 nM; with KB, 1050 nM. Moreover, the results for the 50% inhibitory concentration (IC50) (in experiment [3]; with DU-145) were 590 nM and 1870 nM, respectively. Besides, the Activity in [4] was 39%; in experiment [5], 51%. Besides, the outcome with HCC 2998, in the experiment with KM12, in the experiment with SF-539, with SNB-75, in the experiment on SK-MEL-5 and in the experiment on IGROV-1 was Active. Besides, the outcome with OVCAR-3 [6] was Active.
As to `O=c1cc(-c2cc3ccccc3o2)[nH]c2cc3c(cc12)OCO3`, the IC50 in experiment [2] was greater than 4000 nM; in the experiment with HL-60 it was greater than 1000 nM; in the experiment with HCT-116, greater than 1000 nM; in the experiment on A549, greater than 1000 nM; in experiment [1] it was greater than 1000 nM; in the experiment on KB it was greater than 1000 nM. In addition, the 50% inhibitory concentration (IC50) (in experiment [3]; in the experiment on DU-145) was greater than 1000 nM throughout.
Regarding `O=c1cc(-c2cnc3ccccc3c2)[nH]c2cc3c(cc12)OCO3`, the 50% inhibitory concentration (IC50) is greater than 4000 nM in experiment [2]; greater than 100 nM with HL-60; greater than 100 nM with HCT-116; greater than 100 nM with A549; greater than 100 nM in [1]; greater than 100 nM in the experiment with KB. The concentration for half-maximal inhibition (IC50) (in [3]; in the experiment with DU-145) was greater than 100 nM each time.
`O=c1cc(-c2ccccc2F)[nH]c2cc3c(cc12)OCO3`: the MTD with OVCAR-3 [7] is greater than 200 mg/kg. Besides, the Activity with OVCAR-3 [8] was 124%; with OVCAR-3 [9], 133%; with OVCAR-3 [10] it was 79%.
Consider `COc1cccc(-c2cc(O)c3cc(N4CCCC4)ccc3n2)c1`, for which the MTD in the experiment on OVCAR-3 [7] is 25 mg/kg.
